CHT allo act: allosteric activators of human choline transporter CHT; Q9GZV3; CHT-expressing cells, membrane potential dye, choline EC20; active compounds read high; LV-AA mutant CHT in HEK293 cells; B-score at 10 µM; 310,000 compounds, 0.49% hits;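 active = initial fluorescence not abnormally high and integrated response B-score, plate-corrected, over 3 SD above library mean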
procasp3 activ: activators of human procaspase-3; activation, % at 8.5 µM; recombinant procaspase-3 D3A, Ac-DEVD-pNA absorbance 405 nm; AID 463141; 330,000 compounds, 0.11% hits;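 active = activation above the mean of all tested compounds plus 3 SD, cut at about 21% in these data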
Target sequence (P42574 whole entry D9A/D28A/D175A): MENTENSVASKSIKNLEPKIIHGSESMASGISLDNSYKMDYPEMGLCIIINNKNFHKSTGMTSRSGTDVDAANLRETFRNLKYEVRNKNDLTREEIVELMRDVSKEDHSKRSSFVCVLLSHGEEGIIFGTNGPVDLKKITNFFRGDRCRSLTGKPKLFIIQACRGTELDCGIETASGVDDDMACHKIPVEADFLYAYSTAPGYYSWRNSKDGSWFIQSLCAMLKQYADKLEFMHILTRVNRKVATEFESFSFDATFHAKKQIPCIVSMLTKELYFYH
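Evaluation: percent activation relative to control range; Material: Procaspase-3 D3A mutant, all three cleavage aspartates alanine; Compound: single dose, 8.5 µM nominal compound, 0.8% DMSO; Replication: one well per compound; Signal: absorbance at 405 nm, 0 and 120 min; Schedule: 1 h preincubation plus 2 h reaction at 25 °C.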
CHT inh: human CHT choline transport inhibition | B-score at 10 µM | 310,000 compounds, 0.86% hits | CHT-expressing cells, membrane potential dye, choline response; active compounds read low | AID 488975;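 active = B-score over 3 SD under the library average, and starting fluorescence ratio not unusually high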;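 note: choline stimulus applied at its EC90 after an EC20 pre-addition; B-score computed on integrated fluorescence ratio after choline addition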
procasp7 counter: activates human procaspase-7, counter-screen for procaspase-3 activators; P55210; recombinant procaspase-7, Ac-DEVD-pNA absorbance 405 nm; D23A/D198A/D206A triple mutant, cannot self-cleave; scale: DMSO 0, 5 µM enzyme 100; activation, % at 8.5 µM; 330,000 compounds, 0.093% hits; AID 463210;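 active = percent activation above the screen-wide mean plus 3 SD, cut at about 25% in these data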
Target sequence (P55210 whole entry D23A/D198A/D206A): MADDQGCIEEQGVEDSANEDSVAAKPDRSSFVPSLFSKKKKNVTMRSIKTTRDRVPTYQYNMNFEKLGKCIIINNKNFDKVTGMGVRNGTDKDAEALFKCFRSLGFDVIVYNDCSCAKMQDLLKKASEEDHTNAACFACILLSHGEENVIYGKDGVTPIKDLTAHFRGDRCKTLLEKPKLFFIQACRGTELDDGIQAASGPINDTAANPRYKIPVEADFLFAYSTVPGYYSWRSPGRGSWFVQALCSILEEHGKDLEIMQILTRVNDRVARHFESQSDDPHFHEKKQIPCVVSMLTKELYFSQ
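Assay system: Uncleavable procaspase-7 mutant enzyme | Input: 2 µM procaspase-7 mutant as dispensed | Timing: 1 h compound preincubation, 2 h substrate cleavage, 25 °C | Repeats: One well per compound | Control set: DMSO wells as 0%, DMSO with 5 µM added PC-7 as 100% | Technique: Epi-absorbance of released pNA at 405 nm, two timepoints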
CHT inh conf: confirmation of human choline transporter CHT inhibitors | CHT activity remaining % of control (active compounds read low), % at 10 µM | shares compounds with CHT inh | AID 493221 | CHT-expressing cells, choline membrane potential dye; LV-to-AA substituted CHT, HEK293 cells | 2,400 compounds, 70% hits;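 active = choline transporter activity left, mean of duplicates at 10 µM, below buffer-only control mean minus 3 SD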;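 note: depolarization triggered by choline at its EC90 following an EC20 pre-addition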
HEK293 CHT ctr: CHT inhibitor counter-screen hit in parental HEK293 cells; 2,400 compounds, 4% hits; membrane potential ratio readout (active if shifted either direction beyond buffer ±3SD; no single direction) at 10 µM; membrane potential dye, choline response; active = decrease or increase beyond buffer ±3SD; shares compounds with CHT inh;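 note: parental cells lack the transporter so any hit is non-specific; ratio is peak minus trough fluorescence over baseline after EC90 choline challenge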
A number is an active result; i = inactive; nt = no result shown. The list is not random: actives were taken first. Their share in the collection is about 1.3%.

SMILES	CHT allo act	procasp3 activ	CHT inh	procasp7 counter	CHT inh conf	HEK293 CHT ctr
COc1ccc(N(C)S(=O)(=O)c2cccc(C(=O)NC3CCCCCC3)c2)cc1	i	i	i	i	nt	nt
COc1cccc(CCN2CCC(CNS(=O)(=O)c3cc(-c4cc(C)no4)ccc3OC)CC2)c1	i	i	i	i	nt	nt
CCc1ccc(S(=O)(=O)NCc2cn3cccc(C)c3n2)s1	i	i	-5.4	i	45%	i
COc1ccc(C(=O)N/N=C(\C)CC(=O)Nc2cccc(C(F)(F)F)c2)cc1	i	i	i	i	nt	nt
CCOC(=O)C1=NN(c2ccccc2)C2C(=O)N(c3ccccc3OC)C(=O)C12 (stereo unspecified)	i	i	i	i	nt	nt
Cc1c(CN2CCC(CO)(Cc3cccc(C(F)(F)F)c3)CC2)c2ccccc2n1C	i	i	i	i	nt	nt
CCCn1nc(NS(=O)(=O)c2cccc3nonc23)c2cc3cccc(C)c3nc21	i	i	-6.27	i	54.4%	i
CN(CCOc1ccc(Cl)cc1)C(=O)CN1C(=O)NC2(CCCCC2)C1=O	i	i	i	i	nt	nt
CCn1cc(CNC(=O)c2cc(COc3ccc(F)cc3F)on2)cn1	i	i	i	i	69%	i
O=C(CCC(=O)N1CCN(c2ccccc2F)CC1)N1CCN(c2ccc(F)cc2)CC1	i	i	-5.38	i	68.6%	i
CCOc1c(Cl)cc(/C=C/C(=O)N(CC)CC(=O)NCc2cccs2)cc1OC	i	i	-7.6	i	i	i
Cc1cc(C)n2nc(C)c(Br)c2n1	i	i	i	i	nt	nt
O=C(C1=C[C@@H](c2ccccc2)C[C@@H](OCCCCO)O1)N1CCOCC1	i	i	-10	i	i	i
CCOc1ccccc1NC(=O)NC1CCN(CC(=O)Nc2ccc3c(c2)OCCO3)CC1	i	i	i	i	nt	nt
COc1ccc(/C=N/NC(=O)C(=O)N2CCCCCC2)cc1O	i	i	i	i	nt	nt
CC(=O)c1ccccc1NC(=O)c1cc(S(=O)(=O)N2CCOCC2)ccc1N1CCCC1	nt	i	nt	i	nt	nt
O=C(Nc1cccc(Cl)c1)Nc1cc(S(=O)(=O)N2CCCCC2)ccc1Cl	i	i	i	i	nt	nt
Nc1c(C(=O)NCc2ccco2)c2nc3ccccc3nc2n1CCc1ccc(F)cc1	i	i	i	i	nt	nt
Cc1ccc(NC(=O)Cn2cc(C=O)c3ccccc32)cc1	i	i	i	i	nt	nt
Cc1ccc(S(=O)(=O)N2[C@@H](c3ccc(C(C)C)cc3)C(C(=O)O)=C[C@H]2C(C)(C)C)cc1	nt	i	nt	i	nt	nt
Cc1ccc(C(=O)N2CCNC(=O)C2CC(=O)Nc2ccccc2)cc1 (stereo unspecified)	i	i	i	i	nt	nt
CCN(CC)c1ccc(NC(=O)CNCc2ccccc2Cl)c(C)c1	i	i	-5.2	i	57%	i
COc1ccc(C(CCN2CCCCC2)c2c(OC)cc(OC)c3c(-c4ccccc4)cc(=O)oc23)cc1 (stereo unspecified)	i	i	-7.1	i	38%	i
Cc1ccc(C(C)C)c(OCC(=O)NS(=O)(=O)c2ccc(Cl)cc2)c1	i	i	-6.4	i	14%	i
O=C(Nc1nc(-c2cccs2)c(C(=O)C(F)(F)F)s1)c1ccco1	i	i	-5.2	i	i	i
SMILES	CHT allo act	procasp3 activ	CHT inh	procasp7 counter	CHT inh conf	HEK293 CHT ctr
Cc1cc(C(=O)Cn2ncc(Cl)c(Cl)c2=O)c(C)n1CC(F)(F)F	i	i	-5.61	i	44.5%	i
CCc1nnc(NS(=O)(=O)c2ccc(NC(=O)/C=C/c3ccccc3Cl)cc2)s1	i	i	-5.6	i	51%	i
CCOC(=O)c1ccc(CC(=O)c2ccc(O)cc2O)o1	i	i	-6.04	i	68.2%	i
CN1CCN(S(=O)(=O)c2ccc(NC(=O)Nc3cccc(Cl)c3)cc2)CC1	i	i	-8.11	i	28.6%	i
CCOc1ccccc1C(=O)OCC(=O)Nc1nnc(-c2ccccc2)o1	i	i	i	i	nt	nt
Cc1cc(C)c(Cn2c3ccccc3c3cnn(CC(=O)NCCN4CCOCC4)c(=O)c32)c(C)c1	i	i	-12	i	15%	i
COC(=O)N/N=C/c1cc(C)n(-c2ccccc2)c1C	i	i	-8.35	i	23.4%	i
C=CCn1c(SC2CCOC2=O)nc2scc(C3CC3)c2c1=O (stereo unspecified)	i	i	-5.71	i	47.2%	i
COc1ccc(C(=O)CSc2nnc(CNC(=O)c3ccccc3F)n2C)cc1OC	i	i	i	i	nt	nt
S=C(N/N=C/c1ccco1)NC1CC2CCC1C2 (stereo unspecified)	i	i	i	i	nt	nt
COC(=O)c1sc(NC(=S)NNC(=O)c2c(Br)c(C)nn2C)c(C(=O)OC)c1C	i	i	-5.6	i	i	i
O=Cc1ccc(OC(=O)Cc2ccc(F)cc2)cc1	i	i	i	i	nt	nt
Cc1noc(C)c1CSc1nc2[nH]ncc2c(=O)n1-c1ccccc1	i	i	-5.51	i	i	i
COc1cc(OC)c2c(-c3ccccc3)cc(=O)oc2c1C(CCN1CCCCC1)c1ccc(N(C)C)cc1 (stereo unspecified)	i	i	-5.9	i	29%	i
CS(=O)(=O)c1ncc(Cl)c(C(=O)Nc2ccc(N3CCOCC3)cc2)n1	i	i	-6.9	i	56%	i
CN1C(=O)C(C)(C)c2cc(S(=O)(=O)N3CCN(c4ccccc4F)CC3)ccc21	i	i	i	i	nt	nt
COCCCNC(=O)C(=O)Nc1cc2c3c(c1)CCN3C(=O)CC2	i	i	i	i	nt	nt
O=C(COC(=O)Cc1cccs1)Nc1ccccc1Cl	i	i	-5.49	i	i	i
Cn1c(SCc2ccc(C#N)cc2Cl)nc2ccccc21	i	i	-11.5	i	3.8%	i
CN1CCN(S(=O)(=O)c2ccc(NC(=O)c3ccc(Br)s3)cc2)CC1	i	i	-7.72	i	24.5%	i
COc1ccccc1C1C(C(C)=O)=C(O)C(=O)N1c1ccc(O)cc1 (stereo unspecified)	i	i	i	i	nt	nt
COCCSc1nnc(NC(=O)C2CC(=O)N(C3CCCC3)C2)s1 (stereo unspecified)	i	i	i	i	nt	nt
COc1ccccc1/C=C1\SC(=O)N(CC(=O)NCCCn2ccnc2)C1=O	i	i	-7.06	i	68.6%	i
O=C(OC1CCOC1=O)c1cc(-c2ccc(Br)cc2)nc2ccccc12 (stereo unspecified)	i	i	i	i	nt	nt
CCn1c(=O)n(CC)c2cc(S(=O)(=O)N3CCc4ccccc43)ccc21	i	i	-5.9	i	44%	i
CC1=NN(c2ccccc2)C(=O)/C1=C/c1c(O)n(-c2ccc(F)cc2)[nH]c1=O	i	i	-5.9	i	54%	i
O=C(Nc1nc(-c2ccccc2)cs1)c1ccc(=O)[nH]c1	i	i	-6	i	70%	i
CCOc1cc(/C=C2\C(=O)ON=C2c2ccccc2)cc(Br)c1O	i	i	-5.6	i	44%	i
Cc1ccc(NC(=O)c2ccc(Cl)c(S(=O)(=O)NCC3CCCO3)c2)c(O)c1 (stereo unspecified)	i	i	i	i	nt	nt

Compound activity deposited in PubChem by several laboratories.
